Experimental findings from PMC10925991 (Heliyon, 2024) are described below.

As a reminder, the IC50 is the concentration needed to halve the response being measured.

The subject of test [1] is RPE-1 human normal Retina pigmented epithelium cells. Kind of test: MTT anti-proliferative assay, RPE-1. The conditions noted are these: RPE-1, 48 h, read-out: IC50 (μM) ± SD RPE-1. The format is cell-based. Put shortly: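 RPE-1 cells were grown at 37 °C (5% CO₂, humidified) in RPMI-1640 with 10% heat-inactivated FBS and 100 U/mL penicillin/streptomycin. After 24 h, the medium was changed to serum-free, and serial dilutions of test compound in DMSO were added for 48 h. MTT solution (2.5 mg/mL) was then added for 4 h, formazan was dissolved in DMSO, and A590 was read. Triplicates were repeated on three days. % cytotoxicity = (1 − As/Ab) × 100, from which IC50 was derived.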
For orientation: Tetrazolium dyes change colour on reduction, which living cells bring about.

The test system of test [2] is MCF-7 breast adenocarcinoma cells. Kind of test: MTT anti-proliferative assay, MCF-7. The class given is cell-based. Particulars: Homo sapiens, MCF7, 48 h, read-out: IC50 (μM) ± SD MCF-7.

In the case of `O=c1[nH]c(=S)[nH]c2nc(-c3ccccc3)cc(-c3ccc4ccccc4n3)c12` [Compound 1, 7-phenyl-5-(quinolin-2-yl)-2-thioxo-2,3-dihydropyrido[2,3-d] pyrimidin-4(1H)-one], the half-inhibitory concentration (IC50) in test [1] came to 54.2 ± 2.3 µM; in test [2], 45.5 ± 2.5 µM.
Consider `CSc1nc2nc(-c3ccccc3)cc(-c3ccc4ccccc4n3)c2c(=O)[nH]1` [Compound 2, 2-(methylthio)-7-phenyl-5-(quinolin-2-yl) pyrido [2,3-d] pyrimidin-4(3H)-one], for which the IC50 in test [1] amounted to 52.6 ± 1.9 µM; in test [2], 43.2 ± 2.2 µM.
With `O=c1c2c(-c3ccc4ccccc4n3)cc(-c3ccccc3)nc2nc2n(-c3ccccc3)nc(-c3ccccc3)n12` [Compound 5a, 1,3,8-triphenyl-6-(quinolin-2-yl) pyrido [2,3-d] [1,2,4] triazolo[4,3-a] pyrimidin-5(1H)-one], the half-maximal inhibitory concentration (IC50) in test [1] was determined as 26.4 ± 1.4 µM; in test [2], 15.1 ± 2.3 µM.
In the same order, the values of `CS(=O)(=O)c1nc2nc(-c3ccccc3)cc(-c3ccc4ccccc4n3)c2c(=O)[nH]1` [Compound 6, 2-(methylsulfonyl)-7-phenyl-5-(quinolin-2-yl) pyrido [2,3-d] pyrimidin-4(3H)-one] are 47.3 ± 1.7 µM and 37.8 ± 1.4 µM.
In the same order, the values of `O=c1[nH]c(N2CCNCC2)nc2nc(-c3ccccc3)cc(-c3ccc4ccccc4n3)c12` [Compound 7a, 7-phenyl-2-(piperazin-1-yl)-5-(quinolin-2-yl) pyrido [2,3-d] pyrimidin-4(3H)-one] are 42.1 ± 1.9 µM and 31.2 ± 1.8 µM.
The like results for `O=c1[nH]c(N2CCOCC2)nc2nc(-c3ccccc3)cc(-c3ccc4ccccc4n3)c12` [Compound 7b, 2-morpholino-7-phenyl-5-(quinolin-2-yl) pyrido [2,3-d] pyrimidin-4(3H)-one] were, in that order, 43.5 ± 1.5 µM and 32.5 ± 1.3 µM.
Turning to `O=C(O)c1ccccc1Nc1nc2nc(-c3ccccc3)cc(-c3ccc4ccccc4n3)c2c(=O)[nH]1` [Compound 8, 2-((4-oxo-7-phenyl-5-(quinolin-2-yl)-3,4-dihydropyrido[2,3-d]pyrimidin-2-yl)amino) benzoic acid], the concentration for half-maximal inhibition (IC50) in test [1] came out at 45.2 ± 1.5 µM; in test [2], 35.4 ± 1.1 µM.
In the same order, the values of `O=c1c2ccccc2[nH]c2nc3nc(-c4ccccc4)cc(-c4ccc5ccccc5n4)c3c(=O)n12` [Compound 9, 2-phenyl-4-(quinolin-2-yl)-5H-pyrido [2′,3':4,5] pyrimido [2,1-b] quinazoline-5,7(12H)-dione] are 21.2 ± 1.1 µM and 8.1 ± 2.1 µM.
For `CSc1nc(Cl)c2c(-c3ccc4ccccc4n3)cc(-c3ccccc3)nc2n1` [Compound 10, 4-chloro-2-(methylthio)-7-phenyl-5-(quinolin-2-yl) pyrido[2,3-d] pyrimidine], the results for the half-inhibitory concentration (IC50) in test [1] and in test [2] were 50.4 ± 1.8 µM and 40.1 ± 2.3 µM, respectively.
The like results for `NNc1nc(NN)c2c(-c3ccc4ccccc4n3)cc(-c3ccccc3)nc2n1` [Compound 11, 2,4-dihydrazinyl-7-phenyl-5-(quinolin-2-yl) pyrido [2,3-d] pyrimidine] were, in that order, 40.1 ± 1.6 µM and 29.5 ± 1.5 µM.
Consider `c1ccc(Nc2nc(Nc3ccccc3)c3c(-c4ccc5ccccc5n4)cc(-c4ccccc4)nc3n2)cc1` [Compound 13a, N^2, N^4,7-triphenyl-5-(quinolin-2-yl) pyrido [2,3-d] pyrimidine-2,4-diamine], for which the IC50 in test [1] was 34.7 ± 1.3 µM; in test [2], 23.9 ± 2.1 µM.
As for `Clc1ccc(Nc2nc(Nc3ccc(Cl)cc3)c3c(-c4ccc5ccccc5n4)cc(-c4ccccc4)nc3n2)cc1` [Compound 13b, N^2, N^4-bis(4-chlorophenyl)-7-phenyl-5-(quinolin-2-yl) pyrido [2,3-d] pyrimidine-2,4-diamine], the IC50 in test [1] was 32.4 ± 1.7 µM; in test [2], 21.8 ± 2.2 µM.
As to `COc1ccc(Nc2nc(Nc3ccc(OC)cc3)c3c(-c4ccc5ccccc5n4)cc(-c4ccccc4)nc3n2)cc1` [Compound 13c, N^2, N^4-bis(4-methoxyphenyl)-7-phenyl-5-(quinolin-2-yl) pyrido [2,3-d] pyrimidine-2,4-diamine], the results for the IC50 in test [1] and in test [2] were 33.2 ± 1.4 µM and 22.5 ± 2.3 µM, respectively.
The like results for `c1ccc(-c2cc(-c3ccc4ccccc4n3)c3c(N4CCNCC4)nc(N4CCNCC4)nc3n2)cc1` [Compound 14a, 7-phenyl-2,4-di (piperazin-1-yl)-5-(quinolin-2-yl) pyrido [2,3-d] pyrimidine] were, in that order, 28.1 ± 1.6 µM and 18.7 ± 1.9 µM.
Consider `c1ccc(-c2cc(-c3ccc4ccccc4n3)c3c(N4CCOCC4)nc(N4CCOCC4)nc3n2)cc1` [Compound 14b, 4,4'-(7-phenyl-5-(quinolin-2-yl)pyrido [2,3-d]pyrimidine-2,4-diyl) dimorpholine], for which the figures for the IC50 in test [1] and in test [2] were 29.3 ± 1.1 µM and 19.2 ± 1.5 µM, respectively.
For `O=C(O)c1ccccc1Nc1nc(Nc2ccccc2C(=O)O)c2c(-c3ccc4ccccc4n3)cc(-c3ccccc3)nc2n1` [Compound 15, 2,2'-((7-phenyl-5-(quinolin-2-yl)pyrido [2,3-d]pyrimidine-2,4-diyl)bis(azanediyl)) dibenzoic acid], the IC50 in test [1] amounted to 38.2 ± 1.1 µM; in test [2], 27.1 ± 1.2 µM.
Regarding `O=c1c2ccccc2nc2n1c1nc(-c3ccccc3)cc(-c3ccc4ccccc4n3)c1c1nc3ccccc3c(=O)n12` [Compound 16, 8-phenyl-6-(quinolin-2-yl)-11H,18H-pyrido [3′,2':5,6] pyrimido [2,1-b:4,3-b'] diquinazoline-11,18-dione], the figures for the IC50 in test [1] and in test [2] were 17.5 ± 1.8 µM and 6.2 ± 1.3 µM, respectively.
For the compound `COc1cccc2c1C(=O)c1c(O)c3c(c(O)c1C2=O)C[C@@](O)(C(=O)CO)C[C@@H]3O[C@H]1C[C@H](N)[C@H](O)[C@H](C)O1` [Doxorubicin, reference compound], the results for the half-maximal inhibitory concentration (IC50) in test [1] and in test [2] were 30.1 ± 3.1 µM and 10.5 ± 2.2 µM, respectively.
Take `CNC(=O)c1cc(Oc2ccc(NC(=O)Nc3ccc(Cl)c(C(F)(F)F)c3)cc2)ccn1` [Sorafenib, reference compound]: the half-inhibitory concentration (IC50) in test [2] is 31 µM.
Still for that read-out and setting: with `CS(=O)(=O)CCNCc1ccc(-c2ccc3ncnc(Nc4ccc(OCc5cccc(F)c5)c(Cl)c4)c3c2)o1` [lapatinib, reference compound] the figure was 136 µM.
